How the values were obtained:
[1] = biological target: Adenosine receptors; A1 & A3 (Homo sapiens) (UniProt P30542+P0DMS8); assay: Ratio of binding affinity for adenosine A3 receptor to adenosine A1 receptor; format: protein assay
[2] = biological target: T1, Adenosine receptor A1 (Homo sapiens, UniProt P30542); assay: Displacement of [3H]CCPA from human adenosine A1 receptor expressed in CHO cells; format: cell-based
T1 sequence (P30542 whole entry): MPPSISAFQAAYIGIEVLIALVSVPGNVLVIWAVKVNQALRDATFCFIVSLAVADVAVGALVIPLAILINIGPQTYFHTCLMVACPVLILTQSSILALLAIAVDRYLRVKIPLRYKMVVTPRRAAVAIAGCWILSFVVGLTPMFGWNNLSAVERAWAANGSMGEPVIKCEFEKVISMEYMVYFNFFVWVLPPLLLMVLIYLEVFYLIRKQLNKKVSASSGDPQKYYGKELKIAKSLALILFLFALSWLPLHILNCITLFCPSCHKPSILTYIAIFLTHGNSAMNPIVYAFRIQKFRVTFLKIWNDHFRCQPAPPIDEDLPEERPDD

[3] = biological target: T2, Adenosine receptor A3 (Homo sapiens, UniProt P0DMS8); assay: Displacement of [3H]NECA from human adenosine A3 receptor in stably transfected HEK cells; format: cell-based, HEK293
T2 sequence (P0DMS8 whole entry): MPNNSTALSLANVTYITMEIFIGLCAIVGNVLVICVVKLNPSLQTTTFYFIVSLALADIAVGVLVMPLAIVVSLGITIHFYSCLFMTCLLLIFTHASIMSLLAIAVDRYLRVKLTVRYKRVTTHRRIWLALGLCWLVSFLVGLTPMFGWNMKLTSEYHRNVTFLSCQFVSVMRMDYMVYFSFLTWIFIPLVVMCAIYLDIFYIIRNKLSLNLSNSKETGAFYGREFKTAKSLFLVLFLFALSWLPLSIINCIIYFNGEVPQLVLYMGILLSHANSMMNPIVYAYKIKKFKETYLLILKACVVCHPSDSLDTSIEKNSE
Method in brief: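 Competition for specific [³H]NECA binding at human recombinant A3 receptor stably transfected into HEK cells; Ki reported in nM.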

[4] = biological target: Adenosine receptors; A1 & A2a (Homo sapiens) (UniProt P30542+P29274); assay: Ratio of binding affinity for adenosine A2A receptor to adenosine A1 receptor; format: protein assay
Sequence of Adenosine receptors; A1 & A2a (Homo sapiens) (P29274 whole entry, looked up, one chain of several): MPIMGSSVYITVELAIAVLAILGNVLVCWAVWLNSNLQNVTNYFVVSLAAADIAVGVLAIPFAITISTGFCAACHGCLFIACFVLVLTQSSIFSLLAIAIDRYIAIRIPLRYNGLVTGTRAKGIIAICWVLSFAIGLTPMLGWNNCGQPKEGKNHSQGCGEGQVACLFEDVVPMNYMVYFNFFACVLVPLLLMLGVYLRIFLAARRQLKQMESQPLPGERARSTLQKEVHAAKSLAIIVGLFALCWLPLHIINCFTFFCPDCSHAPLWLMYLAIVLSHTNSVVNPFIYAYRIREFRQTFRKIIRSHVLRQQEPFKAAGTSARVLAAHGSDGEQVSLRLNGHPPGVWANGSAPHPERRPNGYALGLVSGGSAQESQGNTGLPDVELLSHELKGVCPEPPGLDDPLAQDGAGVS

[5] = biological target: Adenosine receptor A2a (Homo sapiens, UniProt P29274); assay: Displacement of [3H]NECA from human adenosine A2A receptor in stably transfected CHO cells; format: cell-based
Sequence of Adenosine receptor A2a (P29274 whole entry): as the sequence (P29274 whole entry, looked up, one chain of several) above
Method in brief: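 Radioligand displacement of specific [³H]NECA binding to human recombinant A2A receptor stably expressed in CHO cells; affinity given as Ki (nM).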

[6] = biological target: T3, Adenosine receptor A2b (Homo sapiens) (UniProt P29275); assay: Potency NECA-induced signal mediated by human A2B receptor in CHO cells at 100 uM; format: cell-based
T3 sequence (whole entry): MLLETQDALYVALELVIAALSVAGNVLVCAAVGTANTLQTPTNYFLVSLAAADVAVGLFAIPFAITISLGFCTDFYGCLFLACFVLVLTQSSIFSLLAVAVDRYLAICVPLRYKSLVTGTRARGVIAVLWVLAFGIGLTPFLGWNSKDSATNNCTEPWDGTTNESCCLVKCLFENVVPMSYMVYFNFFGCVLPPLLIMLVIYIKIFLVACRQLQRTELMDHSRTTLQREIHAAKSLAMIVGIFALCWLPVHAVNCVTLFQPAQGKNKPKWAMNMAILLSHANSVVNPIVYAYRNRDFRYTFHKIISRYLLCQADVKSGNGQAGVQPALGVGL
Method in brief: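 Adenylyl cyclase activation measured in membranes from CHO cells stably transfected with human A2B receptor; test compounds at […], response expressed as percent of maximal NECA signal.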

| Structure (SMILES) | Ratio [1] | Ki [2] [nM] | Ki [3] [nM] | Ratio [4] | Ki [5] [nM] | Potency [6] [%] |
| --- | --- | --- | --- | --- | --- | --- |
| Nc1nc(NC(=O)CC2CCCCC2)nc2c1ncn2[C@@H]1O[C@H](CO)[C@@H](O)[C@H]1O | 4 | 342 | 1230 | 7 | 2410 | < 20 |
| OC[C@H]1O[C@@H](n2cnc3c(NC4CCCC4)nc(Cl)nc32)[C@H](O)[C@@H]1O |  |  |  |  |  | < 20 |
| CCNc1nc(NC(=O)CC2CCCCC2)nc2c1ncn2[C@@H]1O[C@H](CO)[C@@H](O)[C@H]1O | 0.9 | 207 | 181 | 37 | 7750 | < 20 |
| Nc1nc(NC(=O)CCCC2CCCCC2)nc2c1ncn2[C@@H]1O[C@H](CO)[C@@H](O)[C@H]1O | 1.4 | 733 | 1060 | 3 | 1940 | < 20 |
| Nc1nc(NC(=O)C2CCCCC2)nc2c1ncn2[C@@H]1O[C@H](CO)[C@@H](O)[C@H]1O | 1.7 | 1620 | 2760 | 1.1 | 1780 | < 20 |
| Nc1nc(NC(=O)CCc2ccccc2)nc2c1ncn2[C@@H]1O[C@H](CO)[C@@H](O)[C@H]1O | 6 | 432 | 2710 | 11 | 4570 | < 20 |
| CCNC(=O)[C@H]1O[C@@H](n2cnc3c(N)nc(NC(=O)CCC4CCCC4)nc32)[C@H](O)[C@@H]1O | 0.2 | 5450 | 1010 | 2 | 10800 | < 20 |
| Nc1nc(NC(=O)CCC2CCCC2)nc2c1ncn2[C@@H]1O[C@H](CO)[C@@H](O)[C@H]1O | 4 | 252 | 1040 | 8 | 2000 | < 20 |

Second part, the compound after the results:

| Ratio [1] | Ki [2] [nM] | Ki [3] [nM] | Ratio [4] | Ki [5] [nM] | Potency [6] [%] | Structure (SMILES) |
| --- | --- | --- | --- | --- | --- | --- |
| 13 | 70.7 | 900 | 58 | 4100 | < 20 | Nc1nc(NC(=O)/C=C/c2ccccc2)nc2c1ncn2[C@@H]1O[C@H](CO)[C@@H](O)[C@H]1O |
| 60 | 20.7 | 1250 | 273 | 5660 | < 20 | O=C(CCc1ccccc1)Nc1nc(NC2CCCC2)c2ncn([C@@H]3O[C@H](CO)[C@@H](O)[C@H]3O)c2n1 |
| 44 | 31.8 | 1410 | 69 | 2180 | < 20 | O=C(CCC1CCCC1)Nc1nc(NC2CCCC2)c2ncn([C@@H]3O[C@H](CO)[C@@H](O)[C@H]3O)c2n1 |
